The values that follow come from ChEMBL document CHEMBL1121917, “Structure--activity relationships in a broad-spectrum anthelmintic series. Acid chloride phenylhydrazones. 1. Aryl substitutions and chloride variations” (1981).

For test [1], the species on record is Mus musculus. Nature of the test: Percent clearance of Nematospiroides dubius from mouse after oral treatment of 7.5 mg/mouse/day. The class given is functional. In outline:
(§1)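 Mice naturally carrying Syphacia obvelata were experimentally infected with Nematospiroides dubius and Hymenolepis nana, then grouped after a 2-week prepatency. Finely ground compound was suspended in aqueous 0.10% carboxymethylcellulose, 0.04% polysorbate 80 and 0.0042% polyparaben, and 0.1 mL was given orally by cannula once daily for 4 days to five mice. Necropsy followed 2 days later, scoring presence or absence of each parasite. Control clearance was subtracted from the treated clearance.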

For test [2], the species on record is Mus musculus. Nature of the test: Percent clearance of Hymenolepis nana from mouse after oral treatment of 7.5 mg/mouse/day. Type of test: functional. Summed up:
as §1

The species named for test [3] is Canis familiaris. Description: percent reduction in Toxascaris eggs per gram, after oral treatment of 50 mg/dog dose of compound in a single treatment. The class given is functional, Canis lupus familiaris, Egg. In outline:
(§2)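 Dogs naturally infected with Toxascaris leonina were experimentally infected with mixed Ancylostoma caninum and Uncinaria stenocephala larvae. Finely ground compound was given orally in gelatin capsules. Three egg count determinations were made before and three after treatment in each experiment.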

The species named for test [4] is Canis familiaris. Nature of the test: percent reduction in Uncinaria eggs per gram, after oral treatment of 50 mg/dog dose of compound in a single treatment. The class given is functional, Canis lupus familiaris, Egg. Summed up: as §2
Test [5] concerns Ovis aries. Description: Percent reduction in Trichuris eggs per gram, after treatment with 100 mg/kg dose of compound perorally in sheep. The class given is functional, Egg. As to conditions: route oral. In outline: (§3)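 Naturally parasitized lambs, dosed orally either with a suspension by stomach tube or with finely ground compound in gelatin capsules by balling gun. Activity was scored by the clinical test method, meaning a significant fall in helminth egg counts after treatment.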

For test [6], the system named is Ovis aries. Description: Percent reduction in Haemonchus eggs per gram, after treatment with 100 mg/kg dose of compound perorally in sheep. Type of test: functional, Egg. The conditions noted are these: route oral. In outline: (§4)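 Naturally parasitized lambs received compound orally, either as the aqueous suspension by stomach tube or as finely ground powder in gelatin capsules by balling gun. Activity was judged by the clinical test method, as a significant decrease in posttreatment helminth egg counts.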

For test [7], the system named is Ovis aries. Nature of the test: Percent reduction in Oesophagostomum eggs per gram, after treatment with 100 mg/kg dose of compound perorally in sheep. As to conditions: route oral. The class given is functional, Egg. In outline:
(§5)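 Naturally parasitized lambs were dosed orally at the stated mg/kg. Dosing was either as a suspension of finely ground compound by stomach tube, or as ground compound weighed into gelatin capsules and given by balling gun. Activity was scored by the clinical test method: the decrease in posttreatment helminth eggs per gram.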

Test [8] deals with Ovis aries. Nature of the test: Percent reduction in Trichostrongylus eggs per gram, after treatment with 100 mg/kg dose of compound perorally in sheep. As to conditions: route oral. Type of test: functional, Egg. Summed up:
as §3

For test [9], the system named is Ovis aries. Description: Percent reduction in Ostertagia eggs per gram, after treatment with 100 mg/kg dose of compound perorally in sheep. Type of test: functional, Egg. As to conditions: route oral. Summed up:
as §5

Test [10] has as its system Ovis aries. Description: Percent reduction in Strongyloides eggs per gram, after treatment with 100 mg/kg dose of compound perorally in sheep. As to conditions: route oral. The class given is functional, Egg. In outline: as §3
The species named for test [11] is Mus musculus. Description: Percent clearance of Syphacaia obvelata from mouse after oral treatment of 7.5 mg/mouse/day. Type of test: functional. In outline:
as §1

For test [12], the species on record is Canis familiaris. Nature of the test: Percent reduction in Uncinaria eggs per gram, after oral treatment of 100 mg/dog dose of compound in a single treatment. Type of test: functional, Canis lupus familiaris, Egg. Summed up:
as §2

The species named for test [13] is Canis familiaris. Nature of the test: percent reduction in Ancylostoma eggs per gram, after oral treatment of 100 mg/dog dose of compound in a single treatment. Type of test: functional, Canis lupus familiaris, Egg. In outline: as §2
The species entered for test [14] is Canis familiaris. Nature of the test: Percent reduction in Toxascaris eggs per gram, after oral treatment of 100 mg/dog dose of compound in a single treatment. The class given is functional, Canis lupus familiaris, Egg. Summed up:
as §2

For test [15], the system named is Ovis aries. Nature of the test: Percent reduction in Haemonchus eggs per gram, after treatment of 100 mg/kg dose of compound perorally in sheep; Toxic. Type of test: functional, organism-based. The conditions noted are these: Egg. Details: dose 100 mg/kg. Summed up:
as §4

The species named for test [16] is Mus musculus. Nature of the test: Percent clearance of Nematospiroides dubius from mouse after oral treatment of 0.47 mg/mouse/day. The class given is functional. Summed up: as §1
The species named for test [17] is Mus musculus. Description: Percent clearance of Syphacaia obvelata from mouse after oral treatment of 0.47 mg/mouse/day. Type of test: functional. In outline: as §1
The species entered for test [18] is Mus musculus. Nature of the test: Percent clearance of Nematospiroides dubius from mouse after oral treatment of 1.87 mg/mouse/day. The class given is functional. In outline: as §1
The species entered for test [19] is Mus musculus. Description: Percent clearance of Syphacaia obvelata from mouse after oral treatment of 1.87 mg/mouse/day. Type of test: functional. Summed up: as §1
In test [20] the test system is Ovis aries. Nature of the test: Percent reduction in Haemonchus eggs per gram, after treatment of 150 mg/kg dose of compound perorally; Toxic. The conditions noted are these: Egg.
For test [21], the system named is Ovis aries. Description: Percent reduction in Trichuris eggs per gram, after oral treatment of 100 mg/kg dose of compound perorally in sheep. The class given is functional, Egg.
Test [22] has as its system Ovis aries. Description: Percent reduction in Oesophagostomum eggs per gram, after oral treatment of 100 mg/kg dose of compound perorally in sheep. Type of test: functional, Egg. Summed up:
as §5

The test system of test [23] is Ovis aries. Nature of the test: Percent reduction in Nematodirus eggs per gram, after oral treatment of 100 mg/kg dose of compound perorally in sheep. Type of test: functional, Egg. Summed up: as §5
For test [24], the system named is Ovis aries. Description: Percent reduction in Trichostrongylus eggs per gram, after oral treatment of 100 mg/kg dose of compound perorally in sheep. Type of test: functional, Egg. Summed up:
as §3

The test system of test [25] is Ovis aries. Description: Percent reduction in Ostertagia eggs per gram, after oral treatment of 100 mg/kg dose of compound perorally in sheep. The class given is functional, Egg. Summed up:
as §5

Test [26] relates to Ovis aries. Description: Percent reduction in Haemonchus eggs per gram, after oral treatment of 100 mg/kg dose of compound perorally in sheep. The class given is functional, Egg. In outline: as §4
Test [27] relates to Ovis aries. Nature of the test: Percent reduction in Strongyloides eggs per gram, after oral treatment of 100 mg/kg dose of compound perorally in sheep. Type of test: functional, Egg. Summed up: as §3
The species entered for test [28] is Mus musculus. Nature of the test: Percent clearance of Nematospiroides dubius from mouse after oral treatment of 0.32 mg/mouse/day. The class given is functional. Summed up:
as §1

The species entered for test [29] is Mus musculus. Nature of the test: Percent clearance of Syphacaia obvelata from mouse after oral treatment of 0.32 mg/mouse/day. Type of test: functional. In outline: as §1
Test [30] is filed under the species Mus musculus. Description: Percent clearance of Nematospiroides dubius from mouse after oral treatment of 3.75 mg/mouse/day. The class given is functional. Summed up: as §1
For test [31], the species on record is Mus musculus. Description: Percent clearance of Syphacaia obvelata from mouse after oral treatment of 3.75 mg/mouse/day. The class given is functional. Summed up:
as §1

The species named for test [32] is Canis familiaris. Nature of the test: Percent reduction in Uncinaria eggs per gram, after oral treatment of 200 mg/dog dose of compound in a single treatment. The class given is functional, Canis lupus familiaris, Egg. In outline: as §2
The species named for test [33] is Canis familiaris. Description: Percent reduction in Ancylostoma eggs per gram, after oral treatment of 100 mg/dog dose of compound in a single treatment. Type of test: functional, Canis lupus familiaris, Egg. In outline: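 Dogs naturally infected with Toxascaris leonina were experimentally infected with mixed Ancylostoma caninum and Uncinaria stenocephala larvae. Finely ground compound was given orally in gelatin capsules. Fecal egg counts were taken three times before and three times after treatment, and activity was taken as the fall in egg counts.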

The test system of test [34] is Ovis aries. Description: Percent reduction in Cooperia eggs per gram, after treatment with 100 mg/kg dose of compound perorally in sheep. The conditions noted are these: route oral. Type of test: functional, Egg. Summed up: as §4

Take `Cl/C(=N\Nc1c(Cl)cc(Cl)cc1Cl)c1c(Cl)cccc1Cl`: the Parasite_Clearance in [1] and in test [2] was 0% throughout.
Consider `Cl/C(=N\Nc1cc(Cl)cc(Cl)c1)c1ccccc1`, for which the Reduction in [3] came to 40%; in test [4] it was 57%; in test [5] it was 100%; in test [6] it was 97%; in test [7] it was 0%; in test [8], 100%. Also, the Reduction in [9] worked out at 100%; in test [10], 45%.
Turning to `Cc1cc(Cl)ccc1N/N=C(\Cl)c1ccccc1`, the Parasite_Clearance in [1] and in [11] was 0% throughout.
Take `Cl/C(=N\Nc1ccc(Cl)c(Cl)c1)c1ccccc1`: the Reduction in test [12] was 0%; in [13], 0%; in test [14] it was 0%; in test [15] it was “Toxic”.
For `Cl/C(=N\Nc1ccccc1)c1ccc(Cl)cc1Cl`, the Parasite_Clearance in [16] and in test [17] was 0% each time.
As to `Cl/C(=N\Nc1ccccc1)c1cccc(Cl)c1`, the Parasite_Clearance in test [18] and in test [19] was 100% throughout. Besides, in test [20], the Reduction entry was “Toxic”.
With `Cc1ccccc1N/N=C(\Cl)c1ccccc1`, the Parasite_Clearance in test [16] came to 100%; in [17] it was 0%.
Take `Cl/C(=N\Nc1ccccc1)c1ccc(Cl)cc1`: the Reduction stood at 0% in test [21]; 100% in test [22]; 100% in test [23]; 99% in test [24]; 100% in [25]; 100% in test [26]. For the same compound, the Reduction in test [27] turned out to be 100%.
For `Cl/C(=N\Nc1ccc(Br)cc1Br)c1ccccc1`, the Parasite_Clearance in test [28] and in [29] was 0% in each case.
In test [1], `Cl/C(=N\Nc1ccccc1)c1ccc(Cl)c(Cl)c1` gave a Parasite_Clearance of 100%.
With `Cl/C(=N\Nc1c(Cl)cc(Cl)cc1Cl)c1cccc(Cl)c1`, the Parasite_Clearance in test [1] is on record as 50%; in test [11], 100%.
For the compound `Cl/C(=N\Nc1c(Cl)cc(Cl)cc1Cl)c1ccc(Br)cc1`, the Parasite_Clearance in test [30] was 0%; in [31] it was 40%.
In the case of `Cc1cc(/C(Cl)=N/Nc2ccccc2)ccc1[N+](=O)[O-]`, the Reduction was determined as 0% in [12] and 55% in test [32]. For the same compound, the Parasite_Clearance in test [30] amounted to 80%; in test [31], 100%.
As for `Cc1ccccc1/C(Cl)=N/Nc1c(Cl)cc(Cl)cc1Cl`, the Reduction in test [12] is given as 20%; in [14] it was 100%; in test [33], 0%; in test [5], 0%; in test [6], 85%; in test [7] it was 11%. Also, the Reduction in test [8] was found to be 14%; in test [9] it was 67%; in [34] it was 33%; in test [10] it was 85%.
As to `CC(C)c1ccc(/C(Cl)=N/Nc2ccccc2)cc1`, the Parasite_Clearance in test [16] and in test [17] was 0% throughout.
As to `O=[N+]([O-])c1ccc(/C(Cl)=N/Nc2ccccc2)c(Cl)c1`, the Parasite_Clearance in [1] and in test [11] was 0% throughout.
Regarding `Cl/C(=N\Nc1c(Cl)cc(Cl)cc1Cl)c1ccc(Cl)c(Cl)c1`, the Parasite_Clearance in test [1] and in test [2] was 0% each time.
For the compound `Cl/C(=N\Nc1ccccc1)c1ccccc1Cl`, the results for the Parasite_Clearance in [18] and in test [19] were 40% and 20%, respectively.
On to `Cl/C(=N\Nc1cc(Cl)c(Cl)cc1Cl)c1ccccc1`, for which the Parasite_Clearance in [30] is recorded as 0%; in test [31] it was 33%.
With `Cl/C(=N\Nc1ccc(Cl)cc1)c1ccccc1`, the Parasite_Clearance in test [16] is reported as 100%; in test [17] it was 80%.
